Reference: ChEMBL document CHEMBL2346664, “Synthesis, characterization and in vitro anticancer evaluation of novel 1,2,4-triazolin-3-one derivatives” (2013)

Key:
Assay type in all cases: functional
A549 = test: Growth inhibition of human A549 cells assessed as cell growth at 10 '-5 M after 48 hrs by sulforhodamine B assay; details: A549, 48 h, read-out: Activity
Procedure, shortened: (§1)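 Percent growth at each of the five concentrations of the 48 h continuous-exposure NCI SRB screen. Drug stocks were in DMSO at 400× the top final concentration and diluted in medium with gentamicin. Growth was calculated as [(Ti-Tz)/(C-Tz)]×100 when Ti ≥ Tz, or [(Ti-Tz)/Tz]×100 when Ti < Tz. Tz plates were fixed at drug addition; untreated wells served as control. Absorbance was read at 515 nm.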

MDA-MB-468 [1] = test: Growth inhibition of human MDA-MB-468 cells assessed as cell growth at 10 '-6 M after 48 hrs by sulforhodamine B assay; details: MDA-MB-468, 48 h, read-out: Activity
M14 = test: Growth inhibition of human M14 cells assessed as growth inhibition at 10 uM after 48 hrs by sulforhodamine B assay; details: M14, 48 h, read-out: GI
SF-539 = test: Growth inhibition of human SF539 cells assessed as growth inhibition at 10 uM after 48 hrs by sulforhodamine B assay; details: SF-539, 48 h, read-out: GI
KM12 [2] = test: Growth inhibition of human KM12 cells assessed as growth inhibition at 10 uM after 48 hrs by sulforhodamine B assay; details: KM12, 48 h, read-out: GI
[3] = Growth inhibition of human Hs 578T cells assessed as cell growth at 10 '-4 M after 48 hrs by sulforhodamine B assay; details: read-out: Activity
MDA-MB-231 = test: Growth inhibition of human MDA-MB-231 cells assessed as cell growth at 10 '-4 M after 48 hrs by sulforhodamine B assay; details: MDA-MB-231, 48 h, read-out: Activity
KM12 [4] = test: Growth inhibition of human KM12 cells assessed as cell growth at 10 '-6 M after 48 hrs by sulforhodamine B assay; details: KM12, 48 h, read-out: Activity
[5] = Growth inhibition of human HCC2998 cells assessed as cell growth at 10 '-6 M after 48 hrs by sulforhodamine B assay; details: HCC 2998, 48 h, read-out: Activity
SR = test: Growth inhibition of human SR cells assessed as cell growth at 10 '-6 M after 48 hrs by sulforhodamine B assay; details: read-out: Activity
PC-3 = test: Growth inhibition of human PC3 cells assessed as cell growth at 10 '-7 M after 48 hrs by sulforhodamine B assay; details: PC-3, 48 h, read-out: Activity
RXF 393 = test: Growth inhibition of human RXF393 cells assessed as cell growth at 10 '-7 M after 48 hrs by sulforhodamine B assay; details: RXF 393, 48 h, read-out: Activity
A498 [6] = test: Growth inhibition of human A498 cells assessed as cell growth at 10 '-7 M after 48 hrs by sulforhodamine B assay; details: A498, 48 h, read-out: Activity; procedure, shortened: as §1
UACC-257 = test: Growth inhibition of human UACC257 cells assessed as cell growth at 10 '-7 M after 48 hrs by sulforhodamine B assay; details: UACC-257, 48 h, read-out: Activity
SNB-75 = test: Growth inhibition of human SNB75 cells assessed as cell growth at 10 '-7 M after 48 hrs by sulforhodamine B assay; details: SNB-75, 48 h, read-out: Activity
LOX IMVI = test: Growth inhibition of human LOXIMVI cells assessed as cell growth at 10 '-4 M after 48 hrs by sulforhodamine B assay; details: read-out: Activity
CAKI-1 = test: Growth inhibition of human CAKI-1 cells after 48 hrs by sulforhodamine B assay; details: CAKI-1, 48 h
Procedure, shortened: (§2)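 NCI 60-cell-line five-dose screen at 0.01, 0.1, 1, 10 and 100 µM final. Cells were plated at 5,000–40,000/well and grown 24 h at 37 °C, 5% CO2, then exposed to drug continuously for 48 h. Adherent cells were fixed with cold TCA (10% final) and stained with SRB; absorbance read at 515 nm. GI50 is the concentration where [(Ti-Tz)/(C-Tz)]×100 = 50, with Tz plates fixed at drug addition.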

A498 [7] = test: Growth inhibition of human A498 cells after 48 hrs by sulforhodamine B assay; details: A498, 48 h; procedure, shortened: as §2
MCF7 [8] = test: Growth inhibition of human MCF7 cells assessed as cell growth at 10 '-5 M after 48 hrs by sulforhodamine B assay; details: MCF7, 48 h, read-out: Activity
TK-10 = test: Growth inhibition of human TK10 cells assessed as cell growth at 10 '-5 M after 48 hrs by sulforhodamine B assay; details: TK-10, 48 h, read-out: Activity
SN12C = test: Growth inhibition of human SN12C cells assessed as cell growth at 10 '-5 M after 48 hrs by sulforhodamine B assay; details: read-out: Activity
K562 = test: Growth inhibition of human K562 cells after 48 hrs by sulforhodamine B assay; details: K562, 48 h
Procedure, shortened: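 NCI 60-cell-line five-dose screen. Cells were plated at 5,000–40,000/well by doubling time and grown 24 h at 37 °C, 5% CO2. Time-zero plates were TCA-fixed. Drug from DMSO stock was tested at 0.01, 0.1, 1, 10 and 100 µM final for 48 h continuous exposure. Read-out was SRB at 515 nm. GI50 is the concentration giving 50% reduction in net protein increase versus untreated control.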

MDA-MB-468 [9] = test: Growth inhibition of human MDA-MB-468 cells assessed as growth inhibition at 10 uM after 48 hrs by sulforhodamine B assay; details: MDA-MB-468, 48 h, read-out: GI
T47D = test: Growth inhibition of human T47D cells assessed as growth inhibition at 10 uM after 48 hrs by sulforhodamine B assay; details: read-out: GI
HOP-92 = test: Growth inhibition of human HOP92 cells assessed as cell growth at 10 '-7 M after 48 hrs by sulforhodamine B assay; details: HOP-92, 48 h, read-out: Activity
[10] = Growth inhibition of human Hs 578T cells assessed as cell growth at 10 '-8 M after 48 hrs by sulforhodamine B assay; details: read-out: Activity
MCF7 [11] = test: Growth inhibition of human MCF7 cells assessed as cell growth at 10 '-8 M after 48 hrs by sulforhodamine B assay; details: MCF7, 48 h, read-out: Activity
UO-31 = test: Growth inhibition of human UO31 cells assessed as cell growth at 10 '-8 M after 48 hrs by sulforhodamine B assay; details: UO-31, 48 h, read-out: Activity
786-0 = test: Growth inhibition of human 786-0 cells assessed as cell growth at 10 '-8 M after 48 hrs by sulforhodamine B assay; details: 786-0, 48 h, read-out: Activity; procedure, shortened: as §1
SNB-19 = test: Growth inhibition of human SNB19 cells assessed as cell growth at 10 '-8 M after 48 hrs by sulforhodamine B assay; details: SNB-19, 48 h, read-out: Activity
[12] = read-out: LD50 (the source's name)

## Cc1cc(=O)oc2cc(OCCn3c(C)nn(-c4ccc(Cl)cc4)c3=O)ccc12
A549
  growth at 10 µM: 37%
MDA-MB-468 [1]
  growth at 1 µM: 77%
M14
  inhibition of growth at 10 µM: 85.3%
SF-539
  inhibition of growth at 10 µM: 70.5%
KM12 [2]
  inhibition of growth at 10 µM: 68.6%
[3]
  growth at 100 µM: 7%
MDA-MB-231
  growth at 100 µM: 11%
KM12 [4]
  growth at 1 µM: 58%
[5]
  growth at 1 µM: 76%
SR
  growth at 1 µM: 29%
PC-3
  growth at 0.1 µM: 90%
RXF 393
  growth at 0.1 µM: 90%
A498 [6]
  growth at 0.1 µM: 76%
UACC-257
  growth at 0.1 µM: 101%
SNB-75
  growth at 0.1 µM: 79%
LOX IMVI
  growth at 100 µM: 30%
CAKI-1
  GI50: 1000 nM
  TGI: > 1000 nM
CAKI-1; [12]
  CC50: > 1000 nM
A498 [7]
  GI50: 1130 nM
  TGI: 3190 nM
A498 [7]; [12]
  CC50: > 1000 nM
MCF7 [8]
  growth at 10 µM: 14%
TK-10
  growth at 10 µM: 58%
SN12C
  growth at 10 µM: 39%
K562
  GI50: 1290 nM
  TGI: > 1000 nM
K562; [12]
  CC50: > 1000 nM
MDA-MB-468 [9]
  inhibition of growth at 10 µM: 83.9%
T47D
  inhibition of growth at 10 µM: 52.6%
HOP-92
  growth at 0.1 µM: 83%
[10]
  growth at 0.01 µM: 88%
MCF7 [11]
  growth at 0.01 µM: 98%
UO-31
  growth at 0.01 µM: 86%
786-0
  growth at 0.01 µM: 103%
SNB-19
  growth at 0.01 µM: 92%
